ChEMBL document CHEMBL2311268, “Targeting the binding function 3 (BF3) site of the androgen receptor through virtual screening. 2. development of 2-((2-phenoxyethyl) thio)-1H-benzimidazole derivatives” (J Med Chem, 2013)
Activity calls are given as the source filed them. No cut-off for these calls is given here.

Columns and labels:
[1] = molecular target: T1, Androgen receptor (Homo sapiens, UniProt P10275); assay: Inhibition of BF3 site of androgen receptor in human LNCAP cells expressing ARR2PB after 3 days by eGFP transcriptional assay; type: cell-based
T1 sequence (P10275 whole entry): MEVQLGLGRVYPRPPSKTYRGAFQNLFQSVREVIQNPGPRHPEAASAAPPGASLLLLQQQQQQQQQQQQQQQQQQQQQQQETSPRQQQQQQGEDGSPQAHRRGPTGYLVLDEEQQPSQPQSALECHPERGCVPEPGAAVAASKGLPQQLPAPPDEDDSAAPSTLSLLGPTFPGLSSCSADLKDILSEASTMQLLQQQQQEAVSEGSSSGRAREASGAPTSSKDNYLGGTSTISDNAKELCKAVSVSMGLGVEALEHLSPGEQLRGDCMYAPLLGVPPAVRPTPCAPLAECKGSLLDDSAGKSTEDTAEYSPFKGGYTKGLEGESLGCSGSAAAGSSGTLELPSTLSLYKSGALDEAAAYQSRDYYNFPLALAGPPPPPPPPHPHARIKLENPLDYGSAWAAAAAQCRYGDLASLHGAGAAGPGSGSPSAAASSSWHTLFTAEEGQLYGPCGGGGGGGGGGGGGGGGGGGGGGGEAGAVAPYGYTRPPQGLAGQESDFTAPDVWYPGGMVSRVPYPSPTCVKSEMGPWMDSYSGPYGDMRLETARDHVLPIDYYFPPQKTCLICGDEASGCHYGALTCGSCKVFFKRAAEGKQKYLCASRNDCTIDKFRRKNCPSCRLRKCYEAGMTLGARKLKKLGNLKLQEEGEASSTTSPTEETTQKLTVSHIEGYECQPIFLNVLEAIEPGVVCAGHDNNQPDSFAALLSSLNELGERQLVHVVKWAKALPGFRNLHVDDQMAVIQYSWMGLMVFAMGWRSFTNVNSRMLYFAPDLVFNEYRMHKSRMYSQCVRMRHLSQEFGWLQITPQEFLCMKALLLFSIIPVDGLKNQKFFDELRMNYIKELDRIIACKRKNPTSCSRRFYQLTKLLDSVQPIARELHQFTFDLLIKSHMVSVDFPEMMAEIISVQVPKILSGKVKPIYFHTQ

[2] = system: LNCaP; assay: Cytotoxicity against human LNCAP cells assessed as growth inhibition at 6 uM after 4 days; type: functional, cell-based
In short: (§1)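 Viability read after a 4-day incubation with compound at 6 µM in LNCaP, enzalutamide-resistant LNCaP-derived and AR-independent PC3 prostate cancer cells; data given as mean ± SEM.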

[3] = molecular target: T2, Estrogen receptor (Homo sapiens) (UniProt P03372); assay: Inhibition of estrogen receptor alpha in human MCF7 cells at 1 to 10 uM after 3 days by luciferase reporter gene assay; type: cell-based
T2 sequence (whole entry): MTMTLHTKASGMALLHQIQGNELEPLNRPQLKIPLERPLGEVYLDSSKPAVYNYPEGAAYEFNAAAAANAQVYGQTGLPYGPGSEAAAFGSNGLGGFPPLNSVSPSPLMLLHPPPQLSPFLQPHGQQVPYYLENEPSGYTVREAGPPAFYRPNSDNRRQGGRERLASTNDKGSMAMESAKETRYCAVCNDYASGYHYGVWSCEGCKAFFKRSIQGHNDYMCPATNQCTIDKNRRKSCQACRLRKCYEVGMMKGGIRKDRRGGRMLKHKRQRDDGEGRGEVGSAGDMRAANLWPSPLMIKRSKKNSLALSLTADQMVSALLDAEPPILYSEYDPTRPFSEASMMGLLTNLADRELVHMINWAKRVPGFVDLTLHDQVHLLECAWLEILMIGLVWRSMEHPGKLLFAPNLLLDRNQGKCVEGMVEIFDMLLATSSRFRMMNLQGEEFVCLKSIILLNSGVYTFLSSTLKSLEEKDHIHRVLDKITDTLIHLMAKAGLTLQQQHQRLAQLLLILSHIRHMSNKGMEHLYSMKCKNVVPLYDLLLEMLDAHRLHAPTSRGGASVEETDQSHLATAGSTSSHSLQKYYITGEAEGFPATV
In short: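 MCF-7 cells were kept 5 days in phenol-red-free RPMI 1640 with 10% CSS, then seeded. After 24 h they were transfected with a luciferase plasmid driven by a consensus estrogen response element. Next day they were treated with 1 nM E2 plus test compound (10 µM final) in 0.1% EtOH/0.1% DMSO. Cells were lysed 24 h later and luminescence read.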

[4] = system: PC-3; assay: Cytotoxicity against AR independent human PC3 cells assessed as growth inhibition at 6 uM after 4 days; type: functional, cell-based; in short: as §1
[5] = system: LNCaP; assay: Cytotoxicity against enzalutamide-resistant human LNCAP cells assessed as growth inhibition at 6 uM after 4 days; type: functional, cell-based; in short: as §1
[6] = molecular target: T1, Androgen receptor; type: cell-based, LNCaP
[7] = molecular target: T1, Androgen receptor; assay: Inhibition of BF3 site of androgen receptor in human LNCAP cells expressing ARR2PB assessed as reduction in PSA level after 3 days; type: cell-based

| SMILES | IC50 [1] | also measured |
| --- | --- | --- |
| NS(=O)(=O)c1ccc(OCCSc2nc3ccccc3[nH]2)cc1 | 62 µM | – |
| Cc1ccc(OCCSc2nc3ccccc3n2CC(=O)OC(C)C)cc1C | 30.6 µM | – |
| Cc1cccc(OCCSc2nc3ccccc3n2CC(=O)N2CCOCC2)c1 | > 200 µM | – |
| CCOc1cccc(OCCSc2nc3ccccc3n2CCOc2ccc(C)cc2)c1 | 22.8 µM | – |
| COCCn1c(SCCOc2cccc(C)c2)nc2ccccc21 | 24.1 µM | – |
| Cc1ccccc1OCCSc1nc2ccccc2[nH]1 | 19 µM | – |
| Cc1ccc(OCCSc2nc3ccccc3n2CC(=O)O)cc1 | 164 µM | – |
| Cc1ccc(OCCSc2nc3ccccc3n2CC(=O)O)cc1C | > 200 µM | – |
| c1ccc(OCCCc2nc3ccccc3[nH]2)cc1 | > 200 µM | – |
| Cc1cccc(OCCSc2nc3ccccc3n2C)c1 | 45 µM | – |
| c1ccc(OCCSc2nc3ccccc3o2)cc1 | > 200 µM | – |
| NS(=O)(=O)c1cccc2cc(SCCOc3ccccc3)[nH]c12 | 1.5 µM | growth inhibition (GI) [2]: Active; inhibition [3]: inactive; growth inhibition (GI) [4]: inactive; growth inhibition (GI) [5]: Active; IC50 [6]: 6.4 µM; IC50 [7]: 1.6 µM |
| Cc1cccc(C)c1OCCSc1nc2ccccc2[nH]1 | 2.7 µM | growth inhibition (GI) [2]: Active; inhibition [3]: inactive; growth inhibition (GI) [4]: inactive; growth inhibition (GI) [5]: Active; IC50 [6]: 6.8 µM; IC50 [7]: 1.9 µM |
| c1ccc(OCCNc2nc3ccccc3[nH]2)cc1 | > 200 µM | – |
| c1ccc(OCCSc2nc3ccccc3[nH]2)cc1 | – | growth inhibition (GI) [2]: inactive; inhibition [3]: inactive; growth inhibition (GI) [4]: inactive; growth inhibition (GI) [5]: inactive |
| Cc1ccc(OCCSc2nc3ccccc3n2CCC(=O)O)cc1 | > 200 µM | – |
| CCn1c(SCCOc2cccc(C)c2)nc2ccccc21 | 35 µM | – |
| CCOC(=O)Cn1c(SCCOc2cccc(C)c2)nc2ccccc21 | 14.1 µM | – |
| Cc1cccc(OCCSc2nc3ccccc3n2CC(=O)O)c1 | > 200 µM | – |
| c1ccc(CCSc2nc3ccccc3[nH]2)cc1 | 7.4 µM | – |
| c1ccc(OCCCSc2nc3ccccc3[nH]2)cc1 | > 200 µM | – |
| O=S(=O)(CCOc1ccccc1)c1nc2ccccc2[nH]1 | > 200 µM | – |
| CCc1cccc(OCCSc2nc3ccccc3n2CCC(=O)O)c1 | > 200 µM | – |
| CCc1cccc(OCCSc2nc3ccccc3n2CC(=O)O)c1 | > 200 µM | – |
| COC(=O)Cn1c(SCCOc2ccc(C)cc2)nc2ccccc21 | 32.9 µM | – |
| C=CCc1cccc(OCCSc2nc3ccccc3n2CC(=O)OC)c1 | > 200 µM | – |

| SMILES | IC50 [1] | also measured |
| --- | --- | --- |
| COC(=O)Cn1c(SCCOc2ccc(C)c(C)c2)nc2ccccc21 | > 200 µM | – |
| CC(C)(C)c1cccc(OCCSc2nc3ccccc3n2CC(=O)O)c1 | > 200 µM | – |
| C=CCn1c(SCCOc2ccccc2)nc2ccccc21 | > 200 µM | – |
| Clc1ccc(OCCSc2nc3ccccc3[nH]2)cc1 | 4 µM | – |
| Cc1cccc(OCCSc2nc3ccccc3n2CCC(=O)O)c1 | > 200 µM | – |
| c1ccc(OCCSc2cc3ccccc3[nH]2)cc1 | 5.4 µM | – |
| CCOC(=O)Cn1c(SCCOc2cccc(CC)c2)nc2ccccc21 | 55 µM | – |
| Cc1cccc(OCCSc2nc3ccccc3n2CC(=O)OC(C)C)c1 | 13.7 µM | – |
| Cc1cc(C)cc(OCCSc2nc3ccccc3n2CC(=O)O)c1 | > 200 µM | – |
| c1ccc(CCCSc2nc3ccccc3[nH]2)cc1 | 12 µM | – |
| Cc1ccc(OCCSc2nc3ccccc3n2CC(=O)OC(C)C)cc1 | 11.1 µM | – |
| CCc1cccc(OCCSc2nc3ccccc3n2CC(=O)OC)c1 | > 200 µM | – |
| O=C(O)CCn1c(SCCOc2ccccc2)nc2ccccc21 | > 200 µM | – |
| CCOC(=O)Cn1c(SCCOc2cc(C)cc(C)c2)nc2ccccc21 | > 200 µM | – |
| OCCn1c(SCCOc2ccccc2)nc2ccccc21 | > 200 µM | – |
| c1ccc(NCCSc2nc3ccccc3[nH]2)cc1 | > 200 µM | – |
| Cc1cccc(OCCSc2nc3ccccc3[nH]2)c1 | 1.8 µM | growth inhibition (GI) [2]: Active; inhibition [3]: inactive; growth inhibition (GI) [4]: inactive; growth inhibition (GI) [5]: Active; IC50 [6]: 13 µM; IC50 [7]: 3.3 µM |
| Cc1ccc(C)c(OCCSc2nc3ccccc3n2CC(=O)O)c1 | > 200 µM | – |
| [O-][S+](CCOc1ccccc1)c1nc2ccccc2[nH]1 (stereo not drawn) | > 200 µM | – |
| Cc1cccc(OCCSc2nc3ccccc3n2CCOc2ccccc2)c1 | > 200 µM | – |
| CCn1c(SCCOc2ccccc2)nc2ccccc21 | 12 µM | – |
| COCCn1c(SCCOc2ccc(C)cc2)nc2ccccc21 | 12.7 µM | – |
| Cc1ccc(OCCSc2nc3ccccc3[nH]2)cc1 | 7 µM | – |
| CCOC(=O)Cn1c(SCCOc2ccc(C)c(C)c2)nc2ccccc21 | 40.3 µM | – |
| Clc1cccc(OCCSc2nc3ccccc3[nH]2)c1 | 5 µM | – |
| CCN(CC)C(=O)Cn1c(SCCOc2cccc(C)c2)nc2ccccc21 | > 200 µM | – |
